Key:
Format in all cases: functional
SNB-75 = assay: Cytotoxicity against human SNB75 cells after 48 hrs by SRB assay; settings: SNB-75, 48 h
Procedure, shortened: (§1)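 NCI 60-panel five-dose screen. Cells in RPMI 1640 with 5% FBS and 2 mM L-glutamine are plated at 5000–40,000 cells/well by doubling time and preincubated 24 h at 37 °C in 5% CO2. Drug in DMSO is tested at 0.01, 0.1, 1, 10 and 100 μM for 48 h. Cells are TCA-fixed, stained with SRB and read at 515 nm. GI50 is the concentration giving 50% reduction in net protein increase relative to time-zero and control plates.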

HOP-62 = assay: Cytotoxicity against human HOP62 cells after 48 hrs by SRB assay; settings: HOP-62, 48 h
Procedure, shortened: (§2)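 NCI 60-panel five-dose screen. Cells in RPMI 1640 with 5% FBS and 2 mM L-glutamine, plated at 5000–40,000 cells/well by doubling time, preincubated 24 h at 37 °C/5% CO2. Drug from DMSO stock added at 0.01, 0.1, 1, 10 and 100 µM, then 48 h. TCA fixation, SRB stain, absorbance at 515 nm, time-zero plates included. GI50 = 50% reduction in net protein increase versus control.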

SW-620 = assay: Cytotoxicity against human SW620 cells after 48 hrs by SRB assay; settings: SW-620, 48 h
Procedure, shortened: (§3)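 NCI 60 five-dose screen. Cells in RPMI 1640 with 5% FBS and 2 mM L-glutamine, plated at 5000–40,000 cells/well by doubling time, pre-incubated 24 h at 37 °C, 5% CO2. Time-zero plates TCA-fixed at drug addition. Final concentrations 0.01, 0.1, 1, 10 and 100 µM (DMSO stock), 48 h exposure. TCA fixation, 0.4% SRB stain, absorbance 515 nm. GI50 from [(Ti−Tz)/(C−Tz)]×100 = 50.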

CAKI-1 = assay: Cytotoxicity against human Caki1 cells after 48 hrs by SRB assay; settings: CAKI-1, 48 h; procedure, shortened: as §2
DU-145 = assay: Cytotoxicity against human DU145 cells after 48 hrs by SRB assay; settings: DU-145, 48 h; procedure, shortened: as §2
SK-MEL-28 = assay: Cytotoxicity against human SK-MEL-28 cells after 48 hrs by SRB assay; settings: SK-MEL-28, 48 h; procedure, shortened: as §1
NCI-H226 = assay: Cytotoxicity against human NCI-H226 cells after 48 hrs by SRB assay; settings: NCI-H226, 48 h; procedure, shortened: as §1
HCC 2998 = assay: Cytotoxicity against human HCC2998 cells after 48 hrs by SRB assay; settings: HCC 2998, 48 h; procedure, shortened: as §2
MDA-MB-468 = assay: Cytotoxicity against human MDA-MB-468 cells after 48 hrs by SRB assay; settings: MDA-MB-468, 48 h; procedure, shortened: as §1
HCT-116 = assay: Cytotoxicity against human HCT116 cells after 48 hrs by SRB assay; settings: HCT-116, 48 h; procedure, shortened: as §2
IGROV-1 = assay: Cytotoxicity against human IGROV1 cells after 48 hrs by SRB assay; settings: IGROV-1, 48 h; procedure, shortened: as §2
HCT-15 = assay: Cytotoxicity against human HCT15 cells after 48 hrs by SRB assay; settings: HCT-15, 48 h; procedure, shortened: as §2
SF-539 = assay: Cytotoxicity against human SF539 cells after 48 hrs by SRB assay; settings: SF-539, 48 h; procedure, shortened: as §1
SF-295 = assay: Cytotoxicity against human SF295 cells after 48 hrs by SRB assay; settings: SF-295, 48 h; procedure, shortened: as §1
ACHN = assay: Cytotoxicity against human ACHN cells after 48 hrs by SRB assay; procedure, shortened: as §2
MCF7 = assay: Cytotoxicity against human MCF7 cells after 48 hrs by SRB assay; settings: MCF7, 48 h; procedure, shortened: as §2
LOX IMVI = assay: Cytotoxicity against human LOXIMVI cells after 48 hrs by SRB assay; procedure, shortened: as §2
A549 = assay: Cytotoxicity against human A549/ATCC cells after 48 hrs by SRB assay; settings: A549, 48 h; procedure, shortened: as §2
PC-3 = assay: Cytotoxicity against human PC3 cells after 48 hrs by SRB assay; settings: PC-3, 48 h; procedure, shortened: as §1
UACC-257 = assay: Cytotoxicity against human UACC257 cells after 48 hrs by SRB assay; settings: UACC-257, 48 h; procedure, shortened: as §3
Malme-3M = assay: Cytotoxicity against human MALME-3M cells after 48 hrs by SRB assay; procedure, shortened: as §2
MDA-MB-435 = assay: Cytotoxicity against human MDA-MB-435 cells after 48 hrs by SRB assay; settings: MDA-MB-435, 48 h; procedure, shortened: as §2
OVCAR-3 = assay: Cytotoxicity against human OVCAR3 cells after 48 hrs by SRB assay; settings: OVCAR-3, 48 h; procedure, shortened: as §1
NCI-H322M = assay: Cytotoxicity against human NCI-H322M cells after 48 hrs by SRB assay; procedure, shortened: as §1
SF-268 = assay: Cytotoxicity against human SF268 cells after 48 hrs by SRB assay; settings: SF-268, 48 h; procedure, shortened: as §1
KM12 = assay: Cytotoxicity against human KM12 cells after 48 hrs by SRB assay; settings: KM12, 48 h; procedure, shortened: as §2
COLO 205 = assay: Cytotoxicity against human COLO205 cells after 48 hrs by SRB assay; settings: COLO 205, 48 h; procedure, shortened: as §2
[1] = read-out: LC50 (the source's name)

NC(=O)Nc1ccc2ncnc(Nc3ccc(Cl)cc3)c2c1
GI50 (SNB-75): 3.36 µM
TGI (SNB-75): 47 µM
CC50 (SNB-75; [1]): > 100 µM
GI50 (HOP-62): 21.1 µM
TGI (HOP-62): 84.4 µM
CC50 (HOP-62; [1]): > 100 µM
GI50 (SW-620): 39.7 µM
TGI (SW-620): > 100 µM
CC50 (SW-620; [1]): > 100 µM
GI50 (CAKI-1): 1.33 µM
TGI (CAKI-1): 21.5 µM
CC50 (CAKI-1; [1]): > 100 µM
GI50 (DU-145): 2.72 µM
TGI (DU-145): > 100 µM
CC50 (DU-145; [1]): > 100 µM
GI50 (SK-MEL-28): 26.7 µM
TGI (SK-MEL-28): > 100 µM
CC50 (SK-MEL-28; [1]): > 100 µM
GI50 (NCI-H226): 22.3 µM
TGI (NCI-H226): > 100 µM
CC50 (NCI-H226; [1]): > 100 µM
GI50 (HCC 2998): 37.6 µM
TGI (HCC 2998): > 100 µM
CC50 (HCC 2998; [1]): > 100 µM
GI50 (MDA-MB-468): 1.09 µM
TGI (MDA-MB-468): 3.95 µM
CC50 (MDA-MB-468; [1]): > 100 µM
GI50 (HCT-116): 24.9 µM
TGI (HCT-116): > 100 µM
CC50 (HCT-116; [1]): > 100 µM
GI50 (IGROV-1): 6.85 µM
TGI (IGROV-1): 27.6 µM
CC50 (IGROV-1; [1]): 90.1 µM
GI50 (HCT-15): 17.8 µM
TGI (HCT-15): > 100 µM
CC50 (HCT-15; [1]): > 100 µM
GI50 (SF-539): 25.5 µM
TGI (SF-539): > 100 µM
CC50 (SF-539; [1]): > 100 µM
GI50 (SF-295): 14.8 µM
TGI (SF-295): 45.5 µM
CC50 (SF-295; [1]): > 100 µM
GI50 (ACHN): 1.47 µM
TGI (ACHN): 35.8 µM
CC50 (ACHN; [1]): > 100 µM
GI50 (MCF7): 26.2 µM
TGI (MCF7): > 100 µM
CC50 (MCF7; [1]): > 100 µM
GI50 (LOX IMVI): 19.3 µM
TGI (LOX IMVI): 68.7 µM
CC50 (LOX IMVI; [1]): > 100 µM
GI50 (A549): 19.2 µM
TGI (A549): > 100 µM
CC50 (A549; [1]): > 100 µM
GI50 (PC-3): 16.7 µM
TGI (PC-3): 92.5 µM
CC50 (PC-3; [1]): > 100 µM
GI50 (UACC-257): 23.5 µM
TGI (UACC-257): 75.2 µM
CC50 (UACC-257; [1]): > 100 µM
GI50 (Malme-3M): 22 µM
TGI (Malme-3M): 60.7 µM
CC50 (Malme-3M; [1]): > 100 µM
GI50 (MDA-MB-435): 16.9 µM
TGI (MDA-MB-435): 47.6 µM
CC50 (MDA-MB-435; [1]): > 100 µM
GI50 (OVCAR-3): 8.36 µM
TGI (OVCAR-3): 69.5 µM
CC50 (OVCAR-3; [1]): > 100 µM
GI50 (NCI-H322M): 0.36 µM
TGI (NCI-H322M): 6.64 µM
CC50 (NCI-H322M; [1]): > 100 µM
GI50 (SF-268): 17.1 µM
TGI (SF-268): > 100 µM
CC50 (SF-268; [1]): > 100 µM
GI50 (KM12): 28.4 µM
TGI (KM12): > 100 µM
CC50 (KM12; [1]): > 100 µM
GI50 (COLO 205): 27.5 µM
TGI (COLO 205): > 100 µM
CC50 (COLO 205; [1]): > 100 µM
